Key:
[1] = target: Serine/threonine-protein kinase PAK 4 (Homo sapiens) (UniProt O96013); test: Inhibition of recombinant human GST-tagged PAK4 expressed in baculovirus expression system at 1 uM relative to control
Method in brief: (§1)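 Forty-kinase selectivity panel; each compound tested at a single 1 µM concentration in the presence of 1 mM ATP; result given as percent inhibition.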

[2] = target: Proto-oncogene tyrosine-protein kinase Src (Homo sapiens) (UniProt P12931); test: Inhibition of recombinant human full length His-tagged SRC expressed in baculovirus expression system at 1 uM relative to control; method in brief: as §1
[3] = target: Epidermal growth factor receptor (Homo sapiens) (UniProt P00533); test: Inhibition of recombinant human GST-tagged EGFR cytoplasmic domain expressed in baculovirus expression system at 1 uM relative to control; method in brief: as §1
[4] = target: Hepatocyte growth factor receptor (Homo sapiens) (UniProt P08581); test: Inhibition of recombinant human His-tagged c-Met cytoplasmic domain expressed in baculovirus expression system at 1 uM relative to control; method in brief: as §1
[5] = target: T1, Serine/threonine-protein kinase TAO2 (Homo sapiens) (UniProt Q9UL54); test: Inhibition of recombinant human GST-tagged TAOK2 expressed in baculovirus expression system at 1 uM relative to control; method in brief: as §1
T1 sequence (whole entry): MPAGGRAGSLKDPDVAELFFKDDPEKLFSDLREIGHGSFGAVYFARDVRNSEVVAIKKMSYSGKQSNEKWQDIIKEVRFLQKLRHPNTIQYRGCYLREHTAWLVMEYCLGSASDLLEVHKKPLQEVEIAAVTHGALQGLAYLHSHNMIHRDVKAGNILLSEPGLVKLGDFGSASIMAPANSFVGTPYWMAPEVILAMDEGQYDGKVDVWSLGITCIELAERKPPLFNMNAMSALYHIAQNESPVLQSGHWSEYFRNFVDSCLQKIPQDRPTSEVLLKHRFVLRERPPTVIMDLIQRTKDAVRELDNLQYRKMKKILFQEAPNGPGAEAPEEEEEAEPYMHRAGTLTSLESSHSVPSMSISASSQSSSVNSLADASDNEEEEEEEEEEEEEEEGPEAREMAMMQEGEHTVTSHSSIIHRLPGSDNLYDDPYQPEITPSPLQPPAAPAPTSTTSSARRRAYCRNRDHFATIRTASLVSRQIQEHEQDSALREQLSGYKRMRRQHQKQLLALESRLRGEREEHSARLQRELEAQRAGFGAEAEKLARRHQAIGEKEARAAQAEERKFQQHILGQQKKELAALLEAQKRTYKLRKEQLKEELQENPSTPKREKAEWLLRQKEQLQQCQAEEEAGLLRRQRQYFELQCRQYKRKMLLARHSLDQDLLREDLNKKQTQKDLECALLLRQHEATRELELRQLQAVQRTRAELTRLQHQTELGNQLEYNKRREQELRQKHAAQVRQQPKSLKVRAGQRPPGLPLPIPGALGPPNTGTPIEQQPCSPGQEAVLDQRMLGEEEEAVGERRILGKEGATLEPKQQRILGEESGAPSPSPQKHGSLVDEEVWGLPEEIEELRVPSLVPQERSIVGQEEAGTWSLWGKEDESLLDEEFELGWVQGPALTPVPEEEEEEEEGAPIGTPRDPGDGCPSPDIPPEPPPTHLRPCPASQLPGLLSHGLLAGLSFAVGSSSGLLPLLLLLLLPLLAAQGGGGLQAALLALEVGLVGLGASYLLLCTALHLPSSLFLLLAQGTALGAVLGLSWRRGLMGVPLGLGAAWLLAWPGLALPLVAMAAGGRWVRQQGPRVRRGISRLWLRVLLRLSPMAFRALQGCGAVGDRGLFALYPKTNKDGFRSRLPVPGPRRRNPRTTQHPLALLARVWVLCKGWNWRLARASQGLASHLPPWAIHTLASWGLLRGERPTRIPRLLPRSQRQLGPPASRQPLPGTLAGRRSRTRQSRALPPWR

Serine/threonine-protein kinase PAK 4 (Homo sapiens), sequence (O96013 whole entry, looked up): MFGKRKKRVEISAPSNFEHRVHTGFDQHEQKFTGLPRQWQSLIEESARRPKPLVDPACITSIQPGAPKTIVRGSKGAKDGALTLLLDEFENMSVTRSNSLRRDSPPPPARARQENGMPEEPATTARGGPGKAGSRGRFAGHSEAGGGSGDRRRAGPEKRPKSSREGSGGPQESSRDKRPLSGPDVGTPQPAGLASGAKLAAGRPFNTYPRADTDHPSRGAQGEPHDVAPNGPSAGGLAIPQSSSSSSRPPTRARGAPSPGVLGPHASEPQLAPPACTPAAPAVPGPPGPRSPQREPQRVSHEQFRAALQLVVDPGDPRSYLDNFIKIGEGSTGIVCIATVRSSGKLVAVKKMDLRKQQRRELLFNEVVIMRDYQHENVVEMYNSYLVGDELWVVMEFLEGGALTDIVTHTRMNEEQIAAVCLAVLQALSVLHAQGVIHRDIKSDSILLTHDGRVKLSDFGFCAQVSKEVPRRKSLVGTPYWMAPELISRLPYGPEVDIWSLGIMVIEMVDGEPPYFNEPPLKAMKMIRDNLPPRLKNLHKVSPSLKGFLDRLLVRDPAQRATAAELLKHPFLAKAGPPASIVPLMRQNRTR
Epidermal growth factor receptor (Homo sapiens), sequence (P00533 whole entry, the tested form may be a part): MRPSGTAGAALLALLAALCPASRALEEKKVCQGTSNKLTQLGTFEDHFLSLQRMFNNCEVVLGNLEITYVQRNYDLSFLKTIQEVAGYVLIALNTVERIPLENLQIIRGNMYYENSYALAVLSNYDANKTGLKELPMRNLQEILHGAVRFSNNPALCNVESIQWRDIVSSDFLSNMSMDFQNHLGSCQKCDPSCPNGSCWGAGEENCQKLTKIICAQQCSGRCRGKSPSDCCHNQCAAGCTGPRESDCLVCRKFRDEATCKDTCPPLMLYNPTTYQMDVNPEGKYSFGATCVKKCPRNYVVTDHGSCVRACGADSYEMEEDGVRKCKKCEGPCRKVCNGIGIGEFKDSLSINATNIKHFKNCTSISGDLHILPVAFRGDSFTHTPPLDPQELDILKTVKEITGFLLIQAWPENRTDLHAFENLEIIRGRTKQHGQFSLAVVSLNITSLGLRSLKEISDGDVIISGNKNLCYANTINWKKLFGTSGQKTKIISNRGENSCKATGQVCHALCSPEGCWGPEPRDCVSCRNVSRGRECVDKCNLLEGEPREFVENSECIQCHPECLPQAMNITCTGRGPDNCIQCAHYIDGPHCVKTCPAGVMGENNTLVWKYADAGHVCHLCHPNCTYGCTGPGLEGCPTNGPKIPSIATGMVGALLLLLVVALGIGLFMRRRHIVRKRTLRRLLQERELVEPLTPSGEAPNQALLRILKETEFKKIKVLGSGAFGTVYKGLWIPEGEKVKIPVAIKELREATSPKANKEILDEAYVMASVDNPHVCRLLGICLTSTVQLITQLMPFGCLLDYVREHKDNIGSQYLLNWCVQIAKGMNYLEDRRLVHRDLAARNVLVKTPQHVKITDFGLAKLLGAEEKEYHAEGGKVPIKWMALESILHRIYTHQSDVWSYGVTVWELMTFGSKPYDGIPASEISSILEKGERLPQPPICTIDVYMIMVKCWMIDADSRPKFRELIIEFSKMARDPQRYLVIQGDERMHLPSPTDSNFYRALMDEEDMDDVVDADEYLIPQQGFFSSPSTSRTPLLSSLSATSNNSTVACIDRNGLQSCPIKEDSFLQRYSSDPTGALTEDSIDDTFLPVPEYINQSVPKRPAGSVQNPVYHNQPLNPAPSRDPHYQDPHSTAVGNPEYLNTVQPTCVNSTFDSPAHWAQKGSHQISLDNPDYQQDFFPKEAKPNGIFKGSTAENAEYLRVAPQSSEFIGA
Proto-oncogene tyrosine-protein kinase Src (Homo sapiens), sequence (P12931 2-536 limits assumed): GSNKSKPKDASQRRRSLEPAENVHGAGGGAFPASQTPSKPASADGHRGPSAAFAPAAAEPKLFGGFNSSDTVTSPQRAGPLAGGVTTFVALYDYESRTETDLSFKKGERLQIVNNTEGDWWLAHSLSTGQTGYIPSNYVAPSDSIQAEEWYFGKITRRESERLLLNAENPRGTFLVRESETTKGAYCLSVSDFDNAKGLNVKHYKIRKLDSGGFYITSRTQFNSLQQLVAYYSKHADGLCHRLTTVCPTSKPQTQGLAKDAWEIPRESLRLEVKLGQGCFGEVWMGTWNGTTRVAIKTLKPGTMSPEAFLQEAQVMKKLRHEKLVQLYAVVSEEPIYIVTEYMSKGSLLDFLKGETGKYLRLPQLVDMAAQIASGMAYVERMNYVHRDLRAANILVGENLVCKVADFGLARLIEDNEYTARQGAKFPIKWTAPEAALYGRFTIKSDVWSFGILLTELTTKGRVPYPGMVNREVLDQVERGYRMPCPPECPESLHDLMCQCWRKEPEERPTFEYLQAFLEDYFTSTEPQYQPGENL
Hepatocyte growth factor receptor (Homo sapiens), sequence (P08581 whole entry, the tested form may be a part): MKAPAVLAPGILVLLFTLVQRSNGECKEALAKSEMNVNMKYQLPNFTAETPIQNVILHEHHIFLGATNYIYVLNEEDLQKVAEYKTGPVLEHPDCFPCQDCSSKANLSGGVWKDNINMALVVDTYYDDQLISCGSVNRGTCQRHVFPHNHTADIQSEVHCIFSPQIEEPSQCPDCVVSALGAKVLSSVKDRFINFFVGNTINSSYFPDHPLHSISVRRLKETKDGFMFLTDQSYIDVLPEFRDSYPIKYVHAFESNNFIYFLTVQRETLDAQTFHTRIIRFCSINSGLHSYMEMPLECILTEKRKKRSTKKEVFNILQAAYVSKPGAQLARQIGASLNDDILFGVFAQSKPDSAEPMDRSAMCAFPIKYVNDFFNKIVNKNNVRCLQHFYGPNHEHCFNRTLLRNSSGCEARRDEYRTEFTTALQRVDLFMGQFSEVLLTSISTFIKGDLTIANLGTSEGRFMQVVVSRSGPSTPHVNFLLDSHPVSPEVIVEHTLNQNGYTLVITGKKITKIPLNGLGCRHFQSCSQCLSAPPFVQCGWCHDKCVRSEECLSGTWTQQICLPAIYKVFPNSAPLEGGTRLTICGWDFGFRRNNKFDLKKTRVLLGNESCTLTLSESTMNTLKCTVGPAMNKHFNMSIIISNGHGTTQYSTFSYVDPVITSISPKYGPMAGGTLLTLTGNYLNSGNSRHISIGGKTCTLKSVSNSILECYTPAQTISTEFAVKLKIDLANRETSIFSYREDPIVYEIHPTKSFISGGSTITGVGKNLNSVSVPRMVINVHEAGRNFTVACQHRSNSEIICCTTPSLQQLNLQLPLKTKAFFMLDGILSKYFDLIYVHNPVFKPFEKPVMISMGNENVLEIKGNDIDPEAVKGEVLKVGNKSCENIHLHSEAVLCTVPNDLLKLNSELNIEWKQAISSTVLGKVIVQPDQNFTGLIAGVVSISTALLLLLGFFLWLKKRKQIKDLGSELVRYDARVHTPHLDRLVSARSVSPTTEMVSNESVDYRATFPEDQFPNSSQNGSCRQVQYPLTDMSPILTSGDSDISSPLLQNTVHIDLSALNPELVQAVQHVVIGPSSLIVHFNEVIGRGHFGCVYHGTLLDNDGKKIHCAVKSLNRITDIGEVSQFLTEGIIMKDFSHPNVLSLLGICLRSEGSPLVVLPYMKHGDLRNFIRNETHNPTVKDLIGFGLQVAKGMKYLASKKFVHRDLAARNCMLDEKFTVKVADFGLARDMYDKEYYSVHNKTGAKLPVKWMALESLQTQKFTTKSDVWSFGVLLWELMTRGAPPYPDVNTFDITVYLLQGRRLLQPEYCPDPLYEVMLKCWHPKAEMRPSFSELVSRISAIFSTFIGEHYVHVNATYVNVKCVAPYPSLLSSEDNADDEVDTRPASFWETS

Structure (SMILES)	inhibition [1] [%]	inhibition [2] [%]	inhibition [3] [%]	inhibition [4] [%]	inhibition [5] [%]
COc1cc(C)c(S(C)(=O)=O)cc1C(=O)Nc1cccc(-c2nncn2C(C)C)n1	-1	-1	0	-6	2
COc1ccc(S(N)(=O)=O)cc1C(=O)Nc1cccc(-c2nncn2C(C)C)n1	8	4	-4	7	-1
COc1ccc(S(C)(=O)=O)cc1C(=O)Nc1cccc(-c2nncn2C(C)C)n1	6	3	-3	7	0

Other lines, results leading:

inhibition [1] [%]	inhibition [2] [%]	inhibition [3] [%]	inhibition [4] [%]	inhibition [5] [%]	Structure (SMILES)
10	1	6	-6	-3	COc1cc(C)c(S(N)(=O)=O)cc1C(=O)Nc1cccc(-c2nncn2C(C)C)n1
9	8	-3	11	17	COc1cc(C)c(C(N)=O)cc1C(=O)Nc1cccc(-c2nncn2C(C)C)n1
20	7	2	5	11	COc1ccc(C(N)=O)cc1C(=O)Nc1cccc(-c2nncn2C(C)C)n1
